Measurements reported in ChEMBL document CHEMBL1121573, “2-(Aminomethyl)phenols, a new class of saluretic agents. 1. Effects of nuclear substitution” (J Med Chem, 1980).
Values joined by “and” are separate entries in the source; they are usually repeats but may differ in a detail not shown here. Equal entries are not always repeated.

How the values were obtained:
Canis familiaris [1] = assay: Oral diuretic activity was evaluated by measuring Na+ excretion in dog at 0.312 mg/kg after ip administration; assay type: ADME, organism-based, Canis lupus familiaris, Urine; set-up: dose 0.312 mg/kg, route intraperitoneal; details: in vivo
Summary of the method: (§1)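 Spontaneous urine was pooled with bladder urine collected by catheterization at 6 h. Volume was measured and Na+, K+ and Cl− were determined by standard methods. Values are geometric means.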

Canis familiaris [2] = assay: Oral diuretic activity was evaluated by measuring Na+ excretion in dog at 0.625 mg/kg after ip administration; assay type: ADME, organism-based, Canis lupus familiaris, Urine; set-up: dose 0.625 mg/kg, route intraperitoneal; details: in vivo; summary of the method: as §1
Canis familiaris [3] = assay: Oral diuretic activity was evaluated by measuring Na+ excretion in dog at 2 mg/kg after […]; assay type: ADME, organism-based, Canis lupus familiaris, Urine; set-up: dose 2 mg/kg; details: in vivo
Summary of the method: (§2)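 Dogs; spontaneous urine was pooled with bladder urine drained by catheter at the end of 6 h. Urine volume was measured, and aliquots were assayed for Na+, K+ and Cl− by standard methods. Values are geometric means, expressed as mequiv over 0–6 h.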

Canis familiaris [4] = assay: Oral diuretic activity was evaluated by measuring K+ excretion in dog at 5 mg/kg after ip administration; assay type: ADME, organism-based, Canis lupus familiaris, Urine; set-up: dose 5 mg/kg, route intraperitoneal; details: in vivo; summary of the method: as §1
Canis familiaris [5] = assay: Oral diuretic activity was evaluated by measuring Na+ excretion in dog at 5 mg/kg after ip administration; assay type: ADME, organism-based, Canis lupus familiaris, Urine; set-up: dose 5 mg/kg; details: in vivo; summary of the method: as §2
Canis familiaris [6] = assay: Oral diuretic activity was evaluated by measuring K+ excretion in dog at 2 mg/kg after ip administration; assay type: ADME, organism-based, Canis lupus familiaris, Urine; set-up: dose 2 mg/kg, route intraperitoneal; details: in vivo; summary of the method: as §1
Canis familiaris [7] = assay: Oral diuretic activity was evaluated by measuring K+ excretion in dog at 0.312 mg/kg after ip administration; assay type: ADME, organism-based, Canis lupus familiaris, Urine; set-up: dose 0.312 mg/kg, route intraperitoneal; details: in vivo
Canis familiaris [8] = assay: Oral diuretic activity was evaluated by measuring K+ excretion in dog at 0.625 mg/kg after […]; assay type: ADME, organism-based, Canis lupus familiaris, Urine; set-up: dose 0.625 mg/kg; details: in vivo; summary of the method: as §1
Rattus norvegicus [9] = assay: Compound administered orally was evaluated for salidiuretic activity measured as sodium ion excretion in Rat; assay type: ADME, organism-based, Urine; details: in vivo, po
Summary of the method: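 Female Charles-River rats (150–170 g), overnight on sugar diet with water ad libitum. Compound dissolved in DMF, diluted with water containing Tween 80 (final 4% DMF), given po in 5.0 mL; concurrent vehicle placebo. Three rats per metabolism cage; 0–5 h urine analysed for Na+, K+, Cl-. Values: mequiv × 100 per cage, geometric means of three cages per dose; scored 0–6 by Na+.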

Canis familiaris [10] = assay: Oral diuretic activity was evaluated by measuring Cl- excretion in dog at 5 mg/kg after ip administration; assay type: ADME, organism-based, Canis lupus familiaris, Urine; set-up: dose 5 mg/kg, route intraperitoneal; details: in vivo
Canis familiaris [11] = assay: Compound administered intravenously was evaluated for salidiuretic activity measured as sodium ion excretion in Dog; assay type: ADME, organism-based, Canis lupus familiaris, Urine; set-up: unit not given beside the values; details: in vivo, iv
Summary of the method: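 Conditioned female mongrel dogs, postabsorptive, water-loaded (500 mL po) 1 h before sodium pentobarbital anesthesia (30 mg/kg iv). Bladder catheter; creatinine 4 g sc; phosphate–mannitol buffer pH 7.4 infused (3.0 mL/min) throughout. […] Urine Na+ measured; response scored 0–6.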

Rattus norvegicus [12] = assay: Oral diuretic activity was evaluated by measuring Cl- excretion in Rat at 27 mg/kg after ip administration; assay type: ADME, organism-based, Urine; set-up: dose 27 mg/kg, route intraperitoneal; details: in vivo
Rattus norvegicus [13] = assay: Oral diuretic activity was evaluated by measuring Cl- excretion in Rat at 3 mg/kg after ip administration; assay type: ADME, organism-based, Urine; set-up: dose 3 mg/kg, route intraperitoneal; details: in vivo
Rattus norvegicus [14] = assay: Oral diuretic activity was evaluated by measuring Cl- excretion in Rat at 81 mg/kg after ip administration; assay type: ADME, organism-based, Urine; set-up: dose 81 mg/kg, route intraperitoneal; details: in vivo
Canis familiaris [15] = assay: Oral diuretic activity was evaluated by measuring Cl- excretion in dog at 0.312 mg/kg after ip administration; assay type: ADME, organism-based, Canis lupus familiaris, Urine; set-up: dose 0.312 mg/kg, route intraperitoneal; details: in vivo
Canis familiaris [16] = assay: Oral diuretic activity was evaluated by measuring Cl- excretion in dog at 0.625 mg/kg after ip administration; assay type: ADME, organism-based, Canis lupus familiaris, Urine; set-up: dose 0.625 mg/kg, route intraperitoneal; details: in vivo
Canis familiaris [17] = assay: Oral diuretic activity was evaluated by measuring Cl- excretion in dog at 2 mg/kg after ip administration; assay type: ADME, organism-based, Canis lupus familiaris, Urine; set-up: dose 2 mg/kg, route intraperitoneal; details: in vivo
Rattus norvegicus [18] = species on record: Rattus norvegicus; assay: Time taken for the decrease in arterial pressure was measured; assay type: functional, Artery
Rattus norvegicus [19] = assay: Maximum fall in mean arterial blood pressure was measured in SH rats when compound was administered at 0.078 mg/kg perorally; assay type: functional; details: route oral
Rattus norvegicus [20] = assay: Maximum fall in mean arterial blood pressure was measured in SH rats when compound was administered at 0.312 mg/kg perorally; assay type: functional; details: route oral
Rattus norvegicus [21] = assay: Maximum fall in mean arterial blood pressure was measured in SH rats when compound was administered at […] mg/kg perorally; assay type: functional; details: route oral
Rattus norvegicus [22] = assay: Oral diuretic activity was evaluated by measuring K+ excretion in Rat at 3 mg/kg after po administration; details: in vivo

Diuretic activity (Canis familiaris [1]): 13.76 | Diuretic activity (Canis familiaris [2]): 22.3 | Diuretic activity (Canis familiaris [3]): 44.9 | Diuretic activity (Canis familiaris [4]): 9.9 | Diuretic activity (Canis familiaris [5]): 56.8 | Diuretic activity (Canis familiaris [6]): 9.3 | Diuretic activity (Canis familiaris [7]): 4.34 | Diuretic activity (Canis familiaris [8]): 5.1 | Diuretic activity (Rattus norvegicus [9]): 6 | Diuretic activity (Canis familiaris [10]): 69.6 | Diuretic activity (Canis familiaris [11]): 6 | Diuretic activity (Rattus norvegicus [12]): 4.35 | Diuretic activity (Rattus norvegicus [13]): 2.11 | Diuretic activity (Rattus norvegicus [14]): 4.89 | Diuretic activity (Canis familiaris [15]): 19.28 | Diuretic activity (Canis familiaris [16]): 30.3 | Diuretic activity (Canis familiaris [17]): 57 | Diuretic activity (Rattus norvegicus [22]): 0.51
Structure (SMILES): CC(C)(C)c1cc(I)c(O)c(CN)c1.Cl
Duration (Rattus norvegicus [18]): 18 h and >24 h | MAP (Rattus norvegicus [19]): 16 mmHg | MAP (Rattus norvegicus [20]): 26 mmHg | MAP (Rattus norvegicus [21]): 38 mmHg
